High-throughput results deposited in PubChem by several laboratories.
Apaf-1 inh: human Apaf-1 inhibition; inhibition, % at 20 µM; reconstituted apoptosome caspase-3 activity, DEVD-Rh110 fluorescence; actives 0.71% (n = 330,000); active means inhibition of at least 40% at 20 µM;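 further: plate controls were DMSO wells for no effect and DEVD-CHO caspase inhibitor wells for full effect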
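Material: reconstituted apoptosome with Apaf-1, cytochrome c, caspase-9, procaspase-3, dATP; medium: pH 7.5 Hepes buffer with CHAPS, BSA, DTT; also added: cytochrome c and DEVD-Rh110 substrate; timing: 30 min plus 50 min, RT; signal: Rh110 fluorescence intensity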
proCasp3 act: activators of human procaspase-3 | activation, % at 8.5 µM | recombinant procaspase-3 D3A, Ac-DEVD-pNA absorbance 405 nm | P42574 | actives 0.11% (n = 330,000);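 active means activation above the mean of all tested compounds plus 3 SD, cut at about 21% in these data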;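 further: 0% = DMSO alone and 100% = DMSO wells spiked with extra 5 µM PC-3 D3A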
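Test system: Procaspase-3 D3A mutant; medium: Zinc-free HEPES/NaCl buffer with 0.01% Triton X-100 at pH 7.4; reagent: DEVD-pNA substrate; doses: one concentration, 8.5 µM nominal, 0.8% DMSO; times: 1 h preincubation plus 2 h reaction at 25 °C; signal: Epi-absorbance at 405 nm of released p-nitroaniline, 0 and 120 min; replicates: singlicate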
EBNA-1 inh: blocks EBNA-1 binding to DNA | actives 0.34% (n = 300,000) | EBNA-1 DNA binding, fluorescence polarization | inhibition, % at 14.8 µM | AID 1950; in the data active means inhibition above about 28%
ZTA DNA inh: blocks Epstein-Barr virus ZTA, an EBNA-1 counter-screen; inhibition, % at 11 µM; ZTA-DNA binding, fluorescence polarization; actives 0.15% (n = 320,000); AID 2234; in the data active means inhibition above about 33%
procasp7 counter: counter-screen: procaspase-7 (human) activation | recombinant procaspase-7, Ac-DEVD-pNA absorbance 405 nm; D23A/D198A/D206A triple mutant, cannot self-cleave; scale: DMSO 0, 5 µM enzyme 100 | activation, % at 8.5 µM | actives 0.093% (n = 330,000);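 active means percent activation above the screen-wide mean plus 3 SD, cut at about 25% in these data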
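Replicates: singlicate. Assay system: Procaspase-7 triple mutant (PC-7 D3A). Signal: 405 nm absorbance of p-nitroaniline. Times: 1 h preincubation, 2 h reaction. Buffer or medium: Zinc-free HEPES pH 7.4 with 300 mM NaCl, 0.01% Triton X-100. Also added: DEVD-pNA substrate. Benchmarks: DMSO wells as 0%, DMSO with 5 µM added PC-7 as 100%.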
GSTO1 counter: counter-screen for RBBP9 inhibitors: inhibitors of human GSTO1. recombinant GSTO1, activity-based probe fluorescence polarization. inhibition, % at 5.96 µM. actives 1.1% (n = 300,000). AID 1974;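 active means inhibition above the campaign mean inhibition plus 3 SD, cut at about 35% in these data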;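 further: 0% = GSTO1-1 with DMSO and 100% = wells lacking GSTO1-1 enzyme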
GSTO1 inh conf: GSTO1 (human) inhibition, confirmation; shares compounds with GSTO1 counter; recombinant GSTO1, probe fluorescence polarization; inhibition, % at 5.96 µM; actives 54% (n = 2,400); AID 2176;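 active means inhibition above the primary screen's cutoff, its mean inhibition plus 3 SD, cut at about 35% in these data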;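 further: loss of polarization as inhibitors block binding of rhodamine sulfonate ester activity probe; 0% = GSTO1 with DMSO and 100% = wells lacking GSTO1 enzyme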
GSTO1 ABPP inh: inhibitors of recombinant human GSTO1. shares compounds with GSTO1 counter. gel ABPP SE-Rh probe fluorescence. inhibition, % at 1 µM. actives 30% (n = 130). AID 463110;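 active means inhibition of the enzyme GSTO1 above about 75%, limit read from the data; inactive means inhibition below that limit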
Numbers without * were called inactive; i = inactive; / = no result shown. An excerpt weighted towards active compounds, which were near 1.8% of everything screened.

SMILES | Apaf-1 inh | proCasp3 act | EBNA-1 inh | ZTA DNA inh | procasp7 counter | GSTO1 counter | GSTO1 inh conf | others
COc1ccc(OC)c(C2CC(=O)N3CN(c4ccccc4F)CSC3=C2C#N)c1 (configuration not stated) | 0 | -19 | -6 | -2 | -22 | 6 | /
CCNc1ccc(Br)cc(C(=O)/C=C/c2ccc(Cl)cc2)c1=O | 1 | -6 | -2 | 8 | -18 | 7 | /
O=C1C(Cl)=C(Nc2ccc(O)cc2)C(=O)c2ccccc21 | 26 | -12 | -5 | -10 | -28 | 90* | 92*
O=C(Cc1c[nH]c2ccccc12)N1CCN(S(=O)(=O)c2cccc(Cl)c2Cl)CC1 | 19 | 4 | / | 12 | 11 | / | /
Cc1ccc(N2C(=O)C3C4C=CC(C4)C3C2=O)cc1C (configuration not stated) | -9 | -5 | -11 | -17 | 5 | 1 | /
CCN(CC(=O)NCC(=O)Nc1ccc(Br)cc1C)Cc1ccccc1 | 16 | -3 | 7 | -8 | 8 | 4 | /
O=C1C2C3C=CC(C2C(=O)N1c1ccc(O)cc1)C1C2C(=O)N(c4ccc(O)cc4)C(=O)C2C31 (configuration not stated) | -16 | 0 | 7 | -13 | -6 | 42* | 10
O=S(=O)(c1ccccc1)N(CC1CO1)c1cc(Cl)ccc1Cl (configuration not stated) | 3 | -7 | -3 | 6 | -8 | 92* | 94* | GSTO1 ABPP inh=51
O=C(COC(=O)Cc1ccc(S(=O)(=O)N2CCOCC2)s1)Nc1ccc([N+](=O)[O-])cc1 | -9 | -3 | / | -8 | -8 | / | /
COc1ccc(C(=O)Nc2ccc3c(c2)C(=O)c2ccccc2C3=O)cc1OC | i | 0 | 6 | 7 | -2 | 4 | /
C/C(=N\NS(=O)(=O)c1ccc(Cl)c([N+](=O)[O-])c1)c1ccc(C)o1 | -1 | 1 | 4 | 9 | 7 | 49* | 27
CC(=O)Nc1ccc(NC2=CC(=O)c3ccccc3C2=O)cc1 | 32 | 2 | -9 | -28 | 7 | 39* | 8
CCn1nc([N+](=O)[O-])c(C(C#N)c2nc3cc(C(F)(F)F)ccc3s2)c(Cl)c1=O (configuration not stated) | 7 | -23 | 4 | 1 | -10 | 51* | 51*
Oc1cccc(/C=N/NC(=S)NCCN2CCOCC2)c1O | 3 | -4 | -7 | -11 | -30 | 88* | 58*
COc1ccc([N+](=O)[O-])cc1N(CC1CO1)S(=O)(=O)c1ccc(C)cc1 (configuration not stated) | 4 | 6 | -3 | 6 | 8 | 88* | 98* | GSTO1 ABPP inh=44
CC(C)NC(=O)c1ccc(COc2cc(Cl)ccc2Cl)o1 | 10 | 6 | -1 | 2 | -5 | 6 | /
COC(=O)CCCC1=CC2=C(c3ccccc3)C(=O)C(C)(OC(=O)C3CCCC3)C(=O)C2=CN1CC1CC1 (configuration not stated) | 21 | 11 | 15 | -5 | -7 | 49* | 8
CCOC(=O)C/C(N)=N/NC(=O)c1ccc(Cl)cc1Cl | -1 | 1 | -7 | -12 | 1 | 62* | 5
CCn1ncc(Br)c1C(=O)NC1CCCCCCC1 | -3 | / | / | / | / | / | /
CCC(CC)NC(=O)Nc1cccc(C)c1C | -3 | 1 | -11 | -14 | -2 | 5 | /
COc1ccc(-n2nnnc2SCC(=O)c2cccc(OC)c2)cc1 | 8 | 7 | 11 | 14 | 2 | 11 | /
Cc1ccc(S(=O)(=O)N2CCN(C(=O)COC(=O)CC(C)c3ccccc3)CC2)c(C)c1 (configuration not stated) | 22 | / | / | / | / | / | /
NC(=O)c1cc(S(=O)(=O)N2CCOCC2)ccc1Sc1ccccc1N | -3 | / | / | / | / | / | /
CN(CC(=O)Nc1ccccc1Cl)C(=O)C1CSC2(C)CCC(=O)N12 (configuration not stated) | 0 | 7 | / | 3 | -8 | / | /
O=C(NC1(C(F)(F)F)Oc2ccccc2O1)N1CCCC1 | 8 | -10 | 12 | 16 | -2 | 48* | 1
Nc1c(C(=O)OCC2CCCO2)c2nc3ccccc3nc2n1C1CCCCC1 (configuration not stated) | 38 | 0 | 0 | 10 | 10 | 67* | 13
